Measurements published in ChEMBL document CHEMBL2331367, “Alkaloids from Microcos paniculata with cytotoxic and nicotinic receptor antagonistic activities” (J Nat Prod, 2013).
Calls of active or inactive are those of the source. No cut-off for these calls is given here.

Assays:
HT-29 = test: Cytotoxicity against human HT-29 cells assessed as inhibition of cell proliferation after 3 days by SRB assay; assay type: functional, cell-based; conditions: HT-29, 72 h
[1] = target: Neuronal acetylcholine receptor; alpha4/beta2 (Homo sapiens) (UniProt P17787+P43681); test: Antagonist activity at human recombinant alpha4beta2 nAChR expressed in human HEKtsA201 cells assessed as inhibition of epibatidine-stimulated calcium accumulation at 10 uM pretreated and cotreated with epibatidine by fluorescence plate reader analysis; assay type: cell-based
In short: (§1)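 HEKtsA201 cells stably expressing human α3β4 or α4β2 nAChR, plated 2.0–2.3×10^5/well on poly-L-ornithine 24 h before assay; loaded with Calcium 5 NW dye in HEPES-buffered Krebs, 1 h room temperature. Compound (10 μM) added at 20 s, then 1 μM epibatidine at 60 s while compound remained. Fluorescence (ex 485/em 525 nm) recorded 120 s; net response expressed as % of epibatidine control; triplicates.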

[2] = target: Neuronal acetylcholine receptor; alpha3/beta4 (Homo sapiens) (UniProt P30926+P32297); test: Antagonist activity at human recombinant alpha3beta4 nAChR expressed in human HEKtsA201 cells assessed as inhibition of epibatidine-stimulated calcium accumulation at 10 uM pretreated and cotreated with epibatidine by fluorescence plate reader analysis; assay type: cell-based; in short: as §1
[3] = Selectivity ratio of IC50 for human CCD-112CoN cells to IC50 for human HT29 cells; assay type: ADME, cell-based, HT-29; conditions: CCD-112CoN cells and HT29 cells, read-out: Ratio IC50
[4] = Cytotoxicity against human CCD-112CoN cells assessed as inhibition of cell proliferation after 3 days by SRB assay; assay type: cell-based; conditions: 72 h
In short: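 CCD-112CoN normal human colon cells grown in MEME with 10% FBS, pyruvate, non-essential amino acids, 37 °C 5% CO2; used ~70% confluent, 7,600 cells/well. Serial dilutions added in triplicate (10% DMSO vehicle), incubated 3 days; cells TCA-fixed, stained with 0.4% sulforhodamine B, dye solubilized in 10 mM Tris, absorbance 515 nm; IC50 by non-linear regression.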

SMILES | IC50 (HT-29) [µM] | inhibition [1] [%] | inhibition [2] | selectivity ratio [3] | IC50 [4] [µM]
COc1ccc(CCNC(=O)/C=C/c2ccc(O)c(O)c2)cc1 | > 10 | 21.8 | 14% | – | –
CCCC/C=C/C=C/C=C/[C@@H]1CC[C@@H](OC(C)=O)[C@H](C)N1C | > 10 | 44.1 | – | – | –
CCCC/C=C/C=C/C=C/[C@@H]1CC[C@@H](O)[C@H](C)N1 | – | 59 | 53% | – | –
CNC1(C)C2CCC(C2)C1(C)C (centres undefined) | – | 91.8 | 88.3% | – | –
COc1cc2c3cc1Oc1cc(ccc1O)C[C@@H]1c4c(cc(OC)c(O)c4Oc4ccc(cc4)C[C@@H]3N(C)CC2)CC[N+]1(C)C | – | 61 | 54% | – | –
O=C(OCC1CCCN(CCCc2ccccc2)C1)c1ccccc1-c1ccccc1 (centres undefined) | – | 39 | inactive | – | –
O=C1c2ccccc2-c2c3c(cc4ccnc1c24)OCO3 [LIRIODENINE] | > 10 | 13.3 | 19.3% | – | –
CCCC/C=C/C=C/C=C/[C@@H]1CC[C@@H](O)[C@H](C)N1C [MICROGREWIAPINE A] | 6.8 | 74 | 58.2% | 4 | 30.4
CCCC/C=C/C=C/C=C/[C@@H]1CC[C@@H](O)[C@H](C)[N+]1(C)[O-] (some centres undefined) [MICROGREWIAPINE B] | > 10 | 79.3 | 82.7% | – | –
CCCC/C=C/C=C/C=C/[C@@H]1CC[C@H](O)[C@H](C)[N+]1(C)[O-] (some centres undefined) [MICROGREWIAPINE C] | > 10 | 67.3 | 82.8% | – | –
CC(=O)O[C@H]1C(=O)[C@@]2(C)[C@H]([C@H](OC(=O)c3ccccc3)[C@]3(O)C[C@H](OC(=O)[C@H](O)[C@@H](NC(=O)c4ccccc4)c4ccccc4)C(C)=C1C3(C)C)[C@]1(OC(C)=O)CO[C@@H]1C[C@@H]2O [PACLITAXEL] | 0.001 | – | – | – | 23
